Test results taken from ChEMBL document CHEMBL1131948, “Design, synthesis, and evaluation of azapeptides as substrates and inhibitors for human rhinovirus 3C protease” (Bioorg Med Chem Lett, 1999).
Activity calls are given as the source filed them. The rule behind the calls is not given here. Where a SMILES comes first, the peptide text is derived from it. The star is where a group is joined. Boc = CC(C)(C)OC(=O)*; X1 = c1ccc(O*)cc1

Assays:
[1] = target: T1, Human rhinovirus A protease (Human rhinovirus sp.) (UniProt Q4U254); assay: Inhibitory activity against human rhinovirus 3C protease at a concentration of 150 uM (HRV-14 3Cpro)
T1 sequence (whole entry): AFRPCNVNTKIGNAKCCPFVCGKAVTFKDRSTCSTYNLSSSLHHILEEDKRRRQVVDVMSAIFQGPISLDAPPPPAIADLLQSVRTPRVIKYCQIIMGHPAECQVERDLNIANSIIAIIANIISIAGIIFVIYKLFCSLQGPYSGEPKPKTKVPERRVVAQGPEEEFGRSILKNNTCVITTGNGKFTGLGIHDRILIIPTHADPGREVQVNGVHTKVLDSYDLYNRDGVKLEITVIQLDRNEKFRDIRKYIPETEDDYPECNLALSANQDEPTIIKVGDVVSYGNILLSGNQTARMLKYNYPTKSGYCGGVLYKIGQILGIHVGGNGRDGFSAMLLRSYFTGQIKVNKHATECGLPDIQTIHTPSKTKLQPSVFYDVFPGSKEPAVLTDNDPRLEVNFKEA
Procedure, shortened: (§1)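 HRV-14 3C protease (0.75-3.3 µM) was preincubated with compound in 25 mM HEPES, 150 mM NaCl, 1 mM EDTA, pH 7.5, at 28-30 °C. Aliquots were taken periodically and diluted 13-fold into buffer containing 250 µM EALFQ-pNA, and absorbance was read at 405 nm. Activity is expressed relative to a no-inhibitor control, with the earliest point taken about 10-15 s after mixing.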

[2] = target: T1, Human rhinovirus A protease (Human rhinovirus sp.); assay: Inhibitory activity against human rhinovirus 3C protease (HRV-14 3Cpro); Inactive; procedure, shortened: as §1
[3] = target: T1, Human rhinovirus A protease (Human rhinovirus sp.); assay: Inhibitory activity against human rhinovirus 3C protease (HRV-14 3Cpro) at a concentration of 150 uM; parameters: scale not given: the % may be the effect or the level left; procedure, shortened: as §1
[4] = target: T1, Human rhinovirus A protease (Human rhinovirus sp.); assay: Inhibitory activity against human rhinovirus 3C protease (HRV-14 3Cpro) at a concentration of 150 uM after 60 min of incubation; parameters: scale not given: the % may be the effect or the level left; procedure, shortened: as §1
[5] = target: T1, Human rhinovirus A protease (Human rhinovirus sp.); assay: Inhibitory activity against human rhinovirus 3C protease (HRV-14 3Cpro) at a concentration of 50 uM after 30 min of incubation; parameters: scale not given: the % may be the effect or the level left; procedure, shortened: as §1
[6] = target: T1, Human rhinovirus A protease (Human rhinovirus sp.); assay: Inhibitory activity against human rhinovirus 3C protease (HRV-14 3Cpro) at a concentration of 100 uM after 75 min of incubation; parameters: scale not given: the % may be the effect or the level left; procedure, shortened: as §1
[7] = target: T1, Human rhinovirus A protease (Human rhinovirus sp.); assay: Inhibitory activity against human rhinovirus 3C protease (HRV-14 3Cpro) at a concentration of 100 uM after 110 min of incubation; parameters: scale not given: the % may be the effect or the level left; procedure, shortened: as §1
[8] = target: T1, Human rhinovirus A protease (Human rhinovirus sp.); assay: Inhibitory activity against human rhinovirus 3C protease (HRV-14 3Cpro) at a concentration of 100 uM; parameters: scale not given: the % may be the effect or the level left; procedure, shortened: as §1
[9] = target: T1, Human rhinovirus A protease (Human rhinovirus sp.); assay: Inhibitory activity against human rhinovirus 3C protease (HRV-14 3Cpro) at a concentration of 100 uM after 30 min of incubation; parameters: scale not given: the % may be the effect or the level left; procedure, shortened: as §1
[10] = target: T1, Human rhinovirus A protease (Human rhinovirus sp.); assay: Inhibitory activity against human rhinovirus 3C protease (HRV-14 3Cpro) at a concentration of 100 uM after 15 min of incubation; parameters: scale not given: the % may be the effect or the level left; procedure, shortened: as §1
[11] = target: T1, Human rhinovirus A protease (Human rhinovirus sp.); assay: Inhibitory activity against human rhinovirus 3C protease (HRV-14 3Cpro) at a concentration of 150 uM after 110 min of incubation; parameters: scale not given: the % may be the effect or the level left; procedure, shortened: as §1
[12] = target: T1, Human rhinovirus A protease (Human rhinovirus sp.); assay: Inhibitory activity against human rhinovirus 3C protease (HRV-14 3Cpro) at a concentration of 150 uM after 30 min of incubation; parameters: scale not given: the % may be the effect or the level left; procedure, shortened: as §1
[13] = target: T1, Human rhinovirus A protease (Human rhinovirus sp.); assay: Inhibitory activity against human rhinovirus 3C protease (HRV-14 3Cpro) at a concentration of 150 uM after 90 min of incubation; parameters: scale not given: the % may be the effect or the level left; procedure, shortened: as §1
[14] = target: T1, Human rhinovirus A protease (Human rhinovirus sp.); assay: Inhibitory activity against human rhinovirus 3C protease (HRV-14 3Cpro) at a concentration of 150 uM after 15 min of incubation; parameters: scale not given: the % may be the effect or the level left; procedure, shortened: as §1
[15] = target: T1, Human rhinovirus A protease (Human rhinovirus sp.); assay: Inhibitory activity against human rhinovirus 3C protease (HRV-14 3Cpro) at a concentration of 100 uM after 60 min of incubation; parameters: scale not given: the % may be the effect or the level left; procedure, shortened: as §1
[16] = target: T1, Human rhinovirus A protease (Human rhinovirus sp.); assay: Inhibitory activity against human rhinovirus 3C protease (HRV-14 3Cpro) at a concentration of 50 uM; parameters: scale not given: the % may be the effect or the level left; procedure, shortened: as §1
[17] = target: T1, Human rhinovirus A protease (Human rhinovirus sp.); assay: Inhibitory activity against human rhinovirus 3C protease (HRV-14 3Cpro) at a concentration of 150 uM after 75 min of incubation; parameters: scale not given: the % may be the effect or the level left; procedure, shortened: as §1
[18] = target: T1, Human rhinovirus A protease (Human rhinovirus sp.); assay: Inhibitory activity against human rhinovirus 3C protease (HRV-14 3Cpro) at a concentration of 50 uM after 45 min of incubation; parameters: scale not given: the % may be the effect or the level left; procedure, shortened: as §1
[19] = target: T1, Human rhinovirus A protease (Human rhinovirus sp.); assay: Inhibitory activity against human rhinovirus 3C protease (HRV-14 3Cpro) at a concentration of 50 uM after 15 min of incubation; parameters: scale not given: the % may be the effect or the level left; procedure, shortened: as §1
[20] = target: T1, Human rhinovirus A protease (Human rhinovirus sp.); assay: Inhibitory activity against human rhinovirus 3C protease (HRV-14 3Cpro) at a concentration of 100 uM after 45 min of incubation; parameters: scale not given: the % may be the effect or the level left; procedure, shortened: as §1

CC(C)C[C@H](NC(=O)[C@@H](NC(=O)OC(C)(C)C)C(C)C)C(=O)N[C@@H](Cc1ccccc1)C(=O)NCC(=O)Oc1ccccc1 (Boc-VLFG-X1)
k [1]: 0.009 min⁻¹

CC(C)C[C@H](NC(=O)[C@@H](NC(=O)OC(C)(C)C)C(C)C)C(=O)N[C@@H](Cc1ccccc1)C(=O)NN(CCC(N)=O)C(=O)OCc1ccccc1
Activity [2]: inactive

CC(C)C[C@H](NC(=O)[C@@H](NC(=O)OC(C)(C)C)C(C)C)C(=O)N[C@@H](Cc1ccccc1)C(=O)NN(CCC(N)=O)C(=O)Oc1ccccc1
Activity [3]: 5% | Activity [4]: 20% | Activity [5]: 75% | Activity [6]: 95% | Activity [7]: 95% | Activity [8]: 18% | Activity [9]: 28% | Activity [10]: 18% | Activity [11]: 85% | Activity [12]: 13% | Activity [13]: 70% | Activity [14]: 10% | Activity [15]: 90% | Activity [16]: 23% | Activity [17]: 45% | Activity [18]: 85% | Activity [19]: 40% | Activity [20]: 62%

CC(C)C[C@H](NC(=O)[C@@H](NC(=O)OC(C)(C)C)C(C)C)C(=O)N[C@@H](Cc1ccccc1)C(=O)NN(CCC(N)=O)C(=O)OCC(Cl)(Cl)Cl
Activity [2]: inactive

CC(C)(C)OC(=O)N[C@@H](Cc1ccccc1)C(=O)NN(CCC(N)=O)C(=O)Oc1ccccc1
Activity [2]: inactive
